pIC50: −log10 of the molar value. ≈ marks a conversion by molar mass, not a printed value. Calls of active or inactive are those of the source.
Key:
SF-268 [1] = assay: Cytotoxicity against human SF268 cells assessed as cell growth at 80 nM by sulforhodamine B assay relative to control; type: functional; settings: read-out: Activity
OVCAR-4 = assay: Cytotoxicity against human OVCAR4 cells assessed as cell growth at 8 nM by sulforhodamine B assay relative to control; type: functional; settings: read-out: Activity
OVCAR-3 = assay: Cytotoxicity against human OVCAR3 cells by sulforhodamine B assay; type: functional
Summary of the method: (§1)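 NCI Developmental Therapeutics Program 60-cell-line human tumor panel screen, run at NCI. A single-concentration pre-screen was followed by a five-concentration dose-response in 10-fold steps. GI50 is the concentration that reduces growth of treated cells to half that of untreated control cells. TGI is the concentration that completely halts growth.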

NCI/ADR-RES = assay: Cytotoxicity against human NCI/ADR-RES cells assessed as cell growth at 8 nM by sulforhodamine B assay relative to control; type: functional; settings: read-out: Activity
SK-OV-3 [2] = assay: Cytotoxicity against human SKOV3 cells assessed as cell growth at 800 nM by sulforhodamine B assay relative to control; type: functional; settings: read-out: Activity
SK-MEL-28 = assay: Cytotoxicity against human SK-MEL-28 cells assessed as cell growth at 80 nM by sulforhodamine B assay relative to control; type: functional; settings: read-out: Activity
LOX IMVI = assay: Cytotoxicity against human LOXIMVI cells assessed as cell growth at 80 uM by sulforhodamine B assay relative to control; type: functional; settings: read-out: Activity
Hs-578T [3] = assay: Cytotoxicity against human Hs578T cells assessed as cell growth at 8 nM by sulforhodamine B assay relative to control; type: functional; settings: read-out: Activity
SW-620 = assay: Cytotoxicity against human SW620 cells assessed as cell growth at 800 nM by sulforhodamine B assay relative to control; type: functional; settings: read-out: Activity
SF-268 [4] = assay: Cytotoxicity against human SF268 cells by sulforhodamine B assay; type: functional
SK-OV-3 [5] = assay: Cytotoxicity against human SKOV3 cells assessed as cell growth at 80 nM by sulforhodamine B assay relative to control; type: functional; settings: read-out: Activity
786-0 [6] = assay: Cytotoxicity against human 786-0 cells assessed as cell growth at 80 nM by sulforhodamine B assay relative to control; type: functional; settings: read-out: Activity
Summary of the method: (§2)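 Run at NCI in the DTP 60-cell-line human tumor panel by standard procedure. Compounds were first screened at a single concentration, then tested at five tenfold-spaced concentrations. GI50 is the concentration reducing treated-cell growth to half that of untreated controls; TGI is the concentration completely halting growth.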

BT-549 = assay: Cytotoxicity against human BT549 cells assessed as cell growth at 800 nM by sulforhodamine B assay relative to control; type: functional; settings: read-out: Activity; summary of the method: as §2
NCI-H23 = assay: Cytotoxicity against human NCI-H23 cells assessed as cell growth at 800 nM by sulforhodamine B assay relative to control; type: functional; settings: read-out: Activity
SF-539 = assay: Cytotoxicity against human SF539 cells assessed as cell growth at 80 nM by sulforhodamine B assay relative to control; type: functional; settings: read-out: Activity
Hs-578T [7] = assay: Cytotoxicity against human Hs578T cells assessed as cell growth at 80 nM by sulforhodamine B assay relative to control; type: functional; settings: read-out: Activity
Pseudomonas aeruginosa = assay: Antimicrobial activity against Pseudomonas aeruginosa ATCC 27853 by CLSI method; type: functional, organism-based
SNB-19 = assay: Cytotoxicity against human SNB19 cells assessed as cell growth at 800 nM by sulforhodamine B assay relative to control; type: functional; settings: read-out: Activity
SN12C [8] = assay: Cytotoxicity against human SN12C cells by sulforhodamine B assay; type: functional; summary of the method: as §1
RPMI-8226 = assay: Cytotoxicity against human RPMI8226 cells assessed as cell growth at 80 nM by sulforhodamine B assay relative to control; type: functional; settings: read-out: Activity
SNB-75 [9] = assay: Cytotoxicity against human SNB75 cells assessed as cell growth at 800 nM by sulforhodamine B assay relative to control; type: functional; settings: read-out: Activity
M14 = assay: Cytotoxicity against human M14 cells assessed as cell growth at 800 nM by sulforhodamine B assay relative to control; type: functional; settings: read-out: Activity
Candida albicans = assay: Antimicrobial activity against Candida albicans ATCC 90028 by CLSI method; type: functional, organism-based
NCI-H522 = assay: Cytotoxicity against human NCI-H522 cells assessed as cell growth at 80 uM by sulforhodamine B assay relative to control; type: functional; settings: read-out: Activity
MCF7 = assay: Cytotoxicity against human MCF7 cells assessed as cell growth at 8 nM by sulforhodamine B assay relative to control; type: functional; settings: read-out: Activity
MDA-MB-231 = assay: Cytotoxicity against human MDA-MB-231 cells assessed as cell growth at 8 nM by sulforhodamine B assay relative to control; type: functional; settings: read-out: Activity
A498 = assay: Cytotoxicity against human A498 cells assessed as cell growth at 80 uM by sulforhodamine B assay relative to control; type: functional; settings: read-out: Activity; summary of the method: as §2
Fusarium sp. = assay: Antimicrobial activity against Fusarium sp. by CLSI method; type: functional, organism-based
IGROV-1 = assay: Cytotoxicity against human IGROV1 cells assessed as cell growth at 8 nM by sulforhodamine B assay relative to control; type: functional; settings: read-out: Activity
MDA-MB-435 = assay: Cytotoxicity against human MDA-MB-435 cells assessed as cell growth at 800 nM by sulforhodamine B assay relative to control; type: functional; settings: read-out: Activity
Escherichia coli = assay: Antimicrobial activity against Escherichia coli ATCC 35218 by CLSI method; type: functional, organism-based
SK-MEL-5 = assay: Cytotoxicity against human SK-MEL-5 cells assessed as cell growth at 8 nM by sulforhodamine B assay relative to control; type: functional; settings: read-out: Activity
SN12C [10] = assay: Cytotoxicity against human SN12C cells assessed as cell growth at 8 nM by sulforhodamine B assay relative to control; type: functional; settings: read-out: Activity
NCI-H460 [11] = assay: Cytotoxicity against human NCI-H460 cells assessed as cell growth at 800 nM by sulforhodamine B assay relative to control; type: functional; settings: read-out: Activity
NCI-H322M = assay: Cytotoxicity against human NCI-H322M cells assessed as cell growth at 80 uM by sulforhodamine B assay relative to control; type: functional; settings: read-out: Activity
SNB-75 [12] = assay: Cytotoxicity against human SNB75 cells by sulforhodamine B assay; type: functional; summary of the method: as §1
HCT-15 = assay: Cytotoxicity against human HCT15 cells assessed as cell growth at 80 uM by sulforhodamine B assay relative to control; type: functional; settings: read-out: Activity
786-0 [13] = assay: Cytotoxicity against human 786-0 cells assessed as cell growth at 80 uM by sulforhodamine B assay relative to control; type: functional; settings: read-out: Activity; summary of the method: as §2
NCI-H460 [14] = assay: Cytotoxicity against human NCI-H460 cells by sulforhodamine B assay; type: functional; summary of the method: as §1
HCC 2998 = assay: Cytotoxicity against human HCC2998 cells by sulforhodamine B assay; type: functional
Summary of the method: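 Run by the NCI Developmental Therapeutics Program on its 60-line human tumour cell panel using the standard procedure. Compounds went through a single-concentration prescreen first, and those active by NCI criteria went on to a five-concentration growth-inhibition test. GI50 is the concentration that cuts growth of treated cells to half that of untreated control cells.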

For C/C=C1\NC(=O)[C@H](Cc2ccccc2)NC(=O)[C@@H](C(C)C)NC(=O)[C@@H]([C@@H](C)CC)NC(=O)[C@H](NC(=O)[C@H](NC(=O)[C@H](CCCNCc2ccc(F)c(C)c2)NC(=O)[C@H]2CCCN2C(=O)[C@H](NC(=O)[C@@H](NC(=O)[C@@H](NC(=O)[C@H](NC(=O)CCCC(C)C)C(C)C)[C@@H](C)O)C(C)C)C(C)C)[C@@H](C)CC)[C@@H](C)OC(=O)[C@H](C(C)C)NC1=O, the growth at 0.08 µM (SF-268 [1]) was 99%, the growth at 0.008 µM (OVCAR-4) was 100% and the GI50 (OVCAR-3) was 437 nM. For the same compound, the LC50 (OVCAR-3) was 3470 nM, the TGI (OVCAR-3; read-out: pTGI (converted)) was 1480 nM and the growth at 0.008 µM (NCI/ADR-RES) was 105%. It also gave a growth at 0.8 µM (SK-OV-3 [2]) of -46%, a growth at 0.08 µM (SK-MEL-28) of 105% and a growth at 80 µM (LOX IMVI) of -92%. For the same compound, the growth at 0.008 µM (Hs-578T [3]) was 102%, the growth at 0.8 µM (SW-620) was 40% and the GI50 (SF-268 [4]) was 955 nM. For the same compound, the growth at 0.08 µM (SK-OV-3 [5]) was 105%, the growth at 0.08 µM (786-0 [6]) was 97% and the growth at 0.8 µM (BT-549) was 87%. The growth at 0.8 µM (NCI-H23) was 98%, the growth at 0.08 µM (SF-539) was 104% and the growth at 0.08 µM (Hs-578T [7]) was 97%. The Activity (Pseudomonas aeruginosa) was “inactive”, the growth at 0.8 µM (SNB-19) was 90% and the GI50 (SN12C [8]) was 1260 nM. It also gave an LC50 (SN12C [8]) of 4900 nM, a TGI (SN12C [8]; read-out: pTGI (converted)) of 2450 nM and a growth at 0.08 µM (RPMI-8226) of 129%. The growth at 0.8 µM (SNB-75 [9]) was 21%, the growth at 0.8 µM (M14) was 101% and the pIC50 (Candida albicans) was 5.44. The MFC (Candida albicans) was 20 µM (≈ 32 µg/mL), the MIC (Candida albicans) was 10 µM (≈ 16 µg/mL) and the growth at 80 µM (NCI-H522) was -2%. It also gave a growth at 0.008 µM (MCF7) of 95%, a growth at 0.008 µM (MDA-MB-231) of 101% and a growth at 80 µM (A498) of -100%. For the same compound, the Activity (Fusarium sp.) was “Active”, the growth at 0.008 µM (IGROV-1) was 104% and the growth at 0.8 µM (MDA-MB-435) was 83%. The Activity (Escherichia coli) was “inactive”, the growth at 0.008 µM (SK-MEL-5) was 99% and the growth at 0.008 µM (SN12C [10]) was 89%. It also gave a growth at 0.8 µM (NCI-H460 [11]) of 104%, a growth at 80 µM (NCI-H322M) of -94% and a GI50 (SNB-75 [12]; read-out: GI50) of 370 nM. The TGI (SNB-75 [12]; read-out: TGI) was 1250 nM, the GI50 (SNB-75 [12]; read-out: pGI50 (converted)) was 372 nM and the TGI (SNB-75 [12]; read-out: pTGI (converted)) was 1260 nM. For the same compound, the growth at 80 µM (HCT-15) was -78%, the growth at 80 µM (786-0 [13]) was -98% and the GI50 (NCI-H460 [14]) was 1510 nM. For the same compound, the LC50 (HCC 2998) was 891 nM, the GI50 (HCC 2998; read-out: GI50) was 172 nM and the TGI (HCC 2998; read-out: TGI) was 367 nM. It also gave a GI50 (HCC 2998; read-out: pGI50 (converted)) of 174 nM and a TGI (HCC 2998; read-out: pTGI (converted)) of 363 nM.

— ChEMBL document CHEMBL1921722, “In vitro and in vivo evaluation of select kahalalide F analogs with antitumor and antifungal activities” (Bioorg Med Chem, 2011)
